Consider one molecule from ChEMBL document CHEMBL3085690, “Naturally occurring antimicrobial peptide OH-CATH30 selectively regulates the innate immune response to protect against sepsis” (J Med Chem, 2013).

The source made the active and inactive calls. No cut-off for these calls is given here. Peptide text beside a SMILES is read from it.

Experiment [1] relates to BMDM. In words: Induction of CXCL11 mRNA up-regulation in mouse BMDM at 20 ug/ml after 3 hrs by qRT-PCR analysis. Format: functional. An outline of the steps:
(§1)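 Murine BMDMs stimulated with peptide, then target mRNA quantified by qRT-PCR. Expression normalized to GAPDH, with untreated cells set to 1.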
(In general: Quantitative PCR measures a nucleic acid by following its amplification.)

Experiment [2] deals with BMDM. In words: Induction of CXCL3 mRNA up-regulation in mouse BMDM at 20 ug/ml after 3 hrs by qRT-PCR analysis. Format: functional. The gist of the method: as §1
Experiment [3] concerns BMDM. As to the kind of experiment: Induction of CCL7 mRNA up-regulation in mouse BMDM at 20 ug/ml after 3 hrs by qRT-PCR analysis. Format: functional. An outline of the steps: as §1
The subject of experiment [4] is BMDM. In words: Induction of CCL3 mRNA up-regulation in mouse BMDM at 20 ug/ml after 3 hrs by qRT-PCR analysis. Type of experiment: functional. The gist of the method:
as §1

The subject of experiment [5] is Mus musculus. As to the kind of experiment: Stimulation of innate immune response in Kunming mouse infected with Pseudomonas aeruginosa ATCC 27853 assessed as reduction of bacterial burden in peritoneal lavage by measuring survival rate at 10 mg/kg, ip administered 5 hrs before bacterial infection measured up to 7 days. Type of experiment: functional, organism-based. Further details: dose 10 mg/kg. The gist of the method:
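Peptide at 10 mg/kg ip was given 5 h before ip challenge with E. coli 25922 (2.5 × 10^8 CFU), P. aeruginosa 27853 (8 × 10^7 CFU) or S. aureus 25923 (2 × 10^8 CFU) per mouse. Viable bacteria were counted in peritoneal lavage collected in 2 mL of cold saline (n = 7, 6 and 8 respectively; unpaired t test). Survival was recorded for up to 7 days.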

Experiment [6] concerns Mus musculus. In words: Stimulation of innate immune response in Kunming mouse assessed as protection against CLP-induced mortality by measuring survival rate at 10 mg/kg, ip administered 12 hrs before bacterial infection measured up to 7 days. Type of experiment: functional. The note with it: route intraperitoneal.
In experiment [7] the test system is Mus musculus. In words: Stimulation of innate immune response in Kunming mouse assessed as protection against drug-resistant Pseudomonas aeruginosa-induced mortality by measuring survival rate at 10 mg/kg, ip administered 5 hrs before bacterial infection measured up to 7 days. Format: functional. The conditions noted are these: route intraperitoneal. The gist of the method:
(§2)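 Female Kunming mice (18−22 g) were dosed ip in sterile saline at 10 mg/kg, 5 h before ip challenge with clinical drug-resistant isolates: E. coli (n = 12), P. aeruginosa (n = 10) or S. aureus (n = 15). Survival was recorded for up to 7 days, with checks every 6 h and euthanasia by CO2 at the humane end point.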

Experiment [8] has as its system Mus musculus. As to the kind of experiment: Stimulation of innate immune response in Kunming mouse assessed as protection against drug-resistant Escherichia coli-induced mortality by measuring survival rate at 10 mg/kg, ip administered 5 hrs before bacterial infection measured up to 7 days. Type of experiment: functional. The note with it: route intraperitoneal. The gist of the method: as §2

For experiment [9], the system named is Mus musculus. In words: Stimulation of innate immune response in Kunming mouse assessed as protection against Escherichia coli ATCC 25922-induced mortality by measuring survival rate at 10 mg/kg, ip administered 24 hrs before bacterial infection measured up to 7 days. Format: functional, organism-based. Further details: dose 10 mg/kg. An outline of the steps: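 Female Kunming mice were challenged ip with E. coli 25922 at 2.5 × 10^8 CFU/mouse (n = 10). Peptide at 10 mg/kg in sterile saline was given ip at −24 h or +3 h relative to inoculation. Mice were monitored every 6 h and mortality was recorded for up to 7 days, with humane end points. Survival curves were compared by log-rank test.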

Experiment [10] concerns the target Mitogen-activated protein kinase 1 and 3 (ERK2 and ERK1) (Mus musculus) (UniProt P63085+Q63844). As to the kind of experiment: Activation of ERK1/2 in mouse BMDM assessed as phosphorylation at 10 ug/ml after 15 to 30 mins by Western blotting. Type of experiment: protein assay. The gist of the method:
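BMDMs (bone marrow cells grown in RPMI 1640 with 10% FCS and 20% L929-conditioned medium) stimulated, then lysates run on 10% SDS-PAGE and transferred to PVDF. Membranes blocked with 5% BSA and probed with phospho-ERK1/2 and total ERK1/2 antibodies, or with anti-IκBα. HRP anti-rabbit secondary, chemiluminescent detection.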
A general note: In western blotting, separated proteins are transferred to a membrane and probed.

Experiment [11] is described as follows: Increase of CXCL2 production in mouse BMDM after 6 hrs by ELISA in presence of NFkappaB inhibitor Bay11-7082. Format: functional. For orientation: In an ELISA, binding on a coated surface is turned into a signal by an enzyme label.
Experiment [12] has as its system BMDM. As to the kind of experiment: Increase of CXCL2 production in mouse BMDM after 6 hrs by ELISA in presence of CD14 Ab. Type of experiment: functional.
Experiment [13] concerns Mus musculus. In words: Stimulation of innate immune response in clodronate liposomes treated Kunming mouse monocytes depletion model assessed as increase of CXCL2 production in peritoneal lavage at 10 mg/kg, ip. Type of experiment: functional, organism-based. Set-up: dose 10 mg/kg.
Experiment [14] has as its system Mus musculus. In words: Stimulation of innate immune response in Kunming mouse assessed as increase of IL-1beta level in peritoneal lavage at 10 mg/kg, ip after 5 hrs. Format: functional, organism-based. Set-up: dose 10 mg/kg. The gist of the method:
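Female Kunming mice (18−22 g) received a single ip injection of peptide at 10 mg/kg in sterile saline. Peritoneal lavage was collected in 2 mL of cold sterile saline 5 h later, and cytokines and chemokines were measured by ELISA. Data are mean ± SD from four mice, compared by unpaired t test.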

Another experiment concerns RAW264.7. In words: Induction of H2O2 production in mouse RAW264.7 cells. Format: functional, cell-based.
The test system of another experiment is PBMC. As to the kind of experiment: Increase of cytokine production in human PBMC by qRT-PCR analysis. Type of experiment: functional, cell-based.
Another experiment has as its system THP-1. In words: Increase of cytokine production in PMA-differentiated human THP1 cells by ELISA. Format: functional, cell-based.
Experiment [15] relates to BMDM. In words: Increase of IL-1beta protein level in mouse BMDM at 20 ug/ml after 18 hrs by ELISA. Format: functional. An outline of the steps: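 Bone marrow-derived macrophages (RPMI 1640, 10% FCS, 20% L929-conditioned medium) stimulated with peptide for 18 h. Cytokines and chemokines in culture supernatant quantified by sandwich ELISA. Mean ± SD from three independent experiments, unpaired t test.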

Experiment [16] can be described thus: Induction of IL-17alpha mRNA up-regulation in mouse BMDM at 20 ug/ml after 3 hrs by qRT-PCR analysis relative to control. Type of experiment: functional. An outline of the steps: as §1

Sequence of Mitogen-activated protein kinase 1 and 3 (ERK2 and ERK1) (Mus musculus) (P63085 whole entry, looked up): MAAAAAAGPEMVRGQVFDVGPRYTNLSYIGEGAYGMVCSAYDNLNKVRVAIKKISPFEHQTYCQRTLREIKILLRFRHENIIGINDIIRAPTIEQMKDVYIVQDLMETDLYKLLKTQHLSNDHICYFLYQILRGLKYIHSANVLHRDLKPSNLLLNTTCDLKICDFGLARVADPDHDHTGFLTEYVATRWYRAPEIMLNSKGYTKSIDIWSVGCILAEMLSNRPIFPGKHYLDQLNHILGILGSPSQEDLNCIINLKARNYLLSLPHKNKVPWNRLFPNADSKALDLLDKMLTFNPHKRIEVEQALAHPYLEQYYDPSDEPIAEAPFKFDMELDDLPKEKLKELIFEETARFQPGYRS
Sequence of Mitogen-activated protein kinase 1 and 3 (ERK2 and ERK1) (Mus musculus) (Q63844 whole entry, looked up): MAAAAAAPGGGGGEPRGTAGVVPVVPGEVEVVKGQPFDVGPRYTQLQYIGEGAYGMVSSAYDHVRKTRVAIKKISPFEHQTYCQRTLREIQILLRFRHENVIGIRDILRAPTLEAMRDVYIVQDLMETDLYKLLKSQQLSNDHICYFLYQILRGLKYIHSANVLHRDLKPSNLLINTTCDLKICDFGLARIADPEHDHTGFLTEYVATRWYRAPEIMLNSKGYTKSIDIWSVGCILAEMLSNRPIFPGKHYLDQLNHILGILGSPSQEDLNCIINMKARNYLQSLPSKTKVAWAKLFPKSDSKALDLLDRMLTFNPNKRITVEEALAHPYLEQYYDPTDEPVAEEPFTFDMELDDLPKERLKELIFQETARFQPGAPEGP

With `CC[C@H](C)[C@H](NC(=O)[C@@H](NC(=O)[C@H](CCCNC(=N)N)NC(=O)[C@@H]1CCCN1C(=O)[C@H](CCCCN)NC(=O)[C@H](CCCCN)NC(=O)[C@H](Cc1ccccc1)NC(=O)[C@H](Cc1ccccc1)NC(=O)[C@H](CCCCN)NC(=O)[C@H](CCCCN)NC(=O)[C@H](C)NC(=O)[C@H](CCCNC(=N)N)NC(=O)[C@H](CCCCN)NC(=O)[C@H](CCCCN)NC(=O)[C@@H](NC(=O)[C@H](CO)NC(=O)[C@H](CC(N)=O)NC(=O)[C@H](CCCCN)NC(=O)[C@H](CC(C)C)NC(=O)[C@H](CCCCN)NC(=O)[C@H](CCCCN)NC(=O)[C@H](Cc1ccccc1)NC(=O)[C@H](Cc1ccccc1)NC(=O)[C@@H](N)CCCCN)C(C)C)C(C)C)C(=O)NCC(=O)N[C@H](C(=O)N[C@@H](CO)C(=O)N[C@H](C(=O)N1CCC[C@H]1C(=O)N[C@@H](Cc1ccccc1)C(=O)O)[C@@H](C)CC)C(C)C` (H-KFFKKLKNSVKKRAKKFFKKPRVIGVSIPF-OH), the outcome in the experiment on BMDM [1], in the experiment on BMDM [2], in the experiment with BMDM [3], in the experiment on BMDM [4], in the experiment on Mus musculus [5] and in the experiment on Mus musculus [9] was Active. In addition, the result (in experiment [10]; with BMDM [12]; in the experiment with PBMC; in the experiment on THP-1) was Active. Also, the survival at 10 mg/kg was 70% in the experiment with Mus musculus [6], 95% in the experiment with Mus musculus [7] and 92.5% in the experiment on Mus musculus [8]. The Activity in experiment [11] was 1000 pg/mL. The result in the experiment on Mus musculus [13], in the experiment with Mus musculus [14], with RAW264.7 and in the experiment with BMDM [15] was inactive. For the same molecule, the “fold change (FC)” value in experiment [16] was found to be 51.
